In ChEMBL document CHEMBL1147568, “5-lipoxygenase inhibitors with histamine H(1) receptor antagonist activity” (Bioorg Med Chem Lett, 2004):

Assays:
[1] = biological target: T1, Polyunsaturated fatty acid 5-lipoxygenase (Homo sapiens, UniProt P09917); experiment: In vitro inhibitory activity against 5-lipoxygenase in a human whole blood assay; assay type: tissue-based
T1 sequence (P09917 whole entry): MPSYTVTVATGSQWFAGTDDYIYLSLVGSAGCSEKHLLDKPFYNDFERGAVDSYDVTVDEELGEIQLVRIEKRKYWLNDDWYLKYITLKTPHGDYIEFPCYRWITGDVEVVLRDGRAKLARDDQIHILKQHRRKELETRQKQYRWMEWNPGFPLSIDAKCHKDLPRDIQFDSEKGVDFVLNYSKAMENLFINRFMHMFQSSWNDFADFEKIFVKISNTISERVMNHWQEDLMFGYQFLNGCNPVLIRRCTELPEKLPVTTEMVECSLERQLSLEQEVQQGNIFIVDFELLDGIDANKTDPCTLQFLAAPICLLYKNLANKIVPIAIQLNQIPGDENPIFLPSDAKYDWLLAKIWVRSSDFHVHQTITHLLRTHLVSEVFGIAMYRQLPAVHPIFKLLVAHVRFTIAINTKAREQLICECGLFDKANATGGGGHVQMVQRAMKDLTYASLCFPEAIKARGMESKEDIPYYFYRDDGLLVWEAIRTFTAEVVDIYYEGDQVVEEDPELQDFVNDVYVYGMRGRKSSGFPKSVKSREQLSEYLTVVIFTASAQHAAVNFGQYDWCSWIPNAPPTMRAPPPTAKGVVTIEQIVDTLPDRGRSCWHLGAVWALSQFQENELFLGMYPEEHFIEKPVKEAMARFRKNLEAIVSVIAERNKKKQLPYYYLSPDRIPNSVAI

Histamine H1 receptor = Histamine H1 receptor (Homo sapiens, UniProt P35367); experiment: In vitro binding affinity towards histamine H1 receptor expressed in CHO-K1 cells; assay type: cell-based
[2] = biological target: T2, Polyunsaturated fatty acid 5-lipoxygenase (Rattus norvegicus, UniProt P12527); experiment: In vitro inhibitory activity against 5-lipoxygenase in an RBL-2H3 cell lysate; assay type: cell-based
T2 sequence (P12527 whole entry): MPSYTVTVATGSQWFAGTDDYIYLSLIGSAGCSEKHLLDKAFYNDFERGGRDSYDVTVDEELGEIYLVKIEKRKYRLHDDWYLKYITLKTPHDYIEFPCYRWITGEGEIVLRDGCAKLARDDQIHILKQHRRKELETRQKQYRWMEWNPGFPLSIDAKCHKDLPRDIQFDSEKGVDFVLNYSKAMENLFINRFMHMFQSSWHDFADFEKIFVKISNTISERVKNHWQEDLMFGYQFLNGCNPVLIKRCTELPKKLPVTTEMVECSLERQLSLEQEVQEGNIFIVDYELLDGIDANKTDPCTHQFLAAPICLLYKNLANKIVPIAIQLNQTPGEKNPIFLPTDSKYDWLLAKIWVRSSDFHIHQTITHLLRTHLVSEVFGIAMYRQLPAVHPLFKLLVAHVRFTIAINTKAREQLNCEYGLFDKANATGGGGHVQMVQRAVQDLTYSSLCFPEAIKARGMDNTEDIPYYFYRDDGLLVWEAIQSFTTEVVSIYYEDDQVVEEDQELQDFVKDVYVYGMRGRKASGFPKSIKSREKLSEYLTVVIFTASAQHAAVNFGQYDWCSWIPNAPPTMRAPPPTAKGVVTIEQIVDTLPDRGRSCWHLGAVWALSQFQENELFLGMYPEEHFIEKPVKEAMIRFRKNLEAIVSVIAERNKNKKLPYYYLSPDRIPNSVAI

[3] = Permeability in Caco-2 cells of compound; assay type: ADME, cell-based; conditions: human
Method in brief: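 Permeability measured across Caco-2 cells and reported as apparent permeability (Papp) in cm/sec.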

Rattus norvegicus = organism: Rattus norvegicus; experiment: Intrinsic clearance of compound against NADPH-fortified rat liver microsomes; assay type: ADME, Microsome
Method in brief: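 Compound incubated with NADPH-fortified rat liver microsomes to measure metabolic stability. Intrinsic clearance is reported as µL/min/mg protein.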

Sequence of Histamine H1 receptor (P35367 whole entry): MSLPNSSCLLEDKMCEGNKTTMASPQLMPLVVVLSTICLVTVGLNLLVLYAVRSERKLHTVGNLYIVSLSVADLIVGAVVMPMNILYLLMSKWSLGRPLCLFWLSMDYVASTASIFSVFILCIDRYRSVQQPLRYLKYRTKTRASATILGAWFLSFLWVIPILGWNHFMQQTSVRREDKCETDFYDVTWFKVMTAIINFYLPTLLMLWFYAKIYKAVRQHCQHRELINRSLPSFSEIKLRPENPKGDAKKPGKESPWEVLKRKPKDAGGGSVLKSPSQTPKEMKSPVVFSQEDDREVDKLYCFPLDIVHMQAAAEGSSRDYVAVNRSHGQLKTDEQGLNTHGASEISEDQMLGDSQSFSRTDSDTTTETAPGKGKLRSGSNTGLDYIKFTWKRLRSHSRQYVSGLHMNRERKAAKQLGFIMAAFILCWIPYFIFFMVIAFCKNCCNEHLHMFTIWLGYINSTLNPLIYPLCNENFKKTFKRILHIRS

| SMILES | IC50 [1] | Ki (Histamine H1 receptor) | IC50 [2] | Permeability [3] | Clint (Rattus norvegicus) |
| --- | --- | --- | --- | --- | --- |
| NC(=O)N(O)CCC#Cc1ccc(CN2CCN(C(c3ccc(F)cc3)c3ccc(F)cc3)CC2)o1 | 0.17 µM |  | < 0.2 µM |  |  |
| NC(=O)N(O)CCC#C[C@@H]1CC[C@@H](COc2ccc(F)cc2)O1 | 0.117 µM |  |  |  |  |
| CC(C#Cc1ccc(CN2CCN([C@H](c3ccccc3)c3ccc(Cl)cc3)CC2)o1)N(O)C(N)=O (some centres undefined) | 3.5 µM | 0.19 µM |  |  |  |
| NC(=O)N(O)CCC#Cc1ccc(CN2CCN([C@H](c3ccccc3)c3ccc(Cl)cc3)CC2)o1 | 0.42 µM |  | < 0.2 µM | 6 ×10⁻⁶ cm/s | 33 ul min-1 (mg of protein)-1 |

More lines, main results first:

| IC50 [1] | Ki (Histamine H1 receptor) | SMILES | IC50 [2] | Permeability [3] | Clint (Rattus norvegicus) |
| --- | --- | --- | --- | --- | --- |
| 0.14 µM | 0.66 µM | NC(=O)N(O)CCC#C[C@@H]1CC[C@@H](CN2CCN(C(c3ccc(F)cc3)c3ccc(F)cc3)CC2)O1 |  |  |  |
|  | 0.05 µM | NC(=O)N(O)CCC#C[C@@H]1CC[C@@H](CN2CCN([C@H](c3ccccc3)c3ccc(Cl)cc3)CC2)O1 |  |  |  |
| 0.51 µM | 0.18 µM | NC(=O)N(O)CCC#C[C@H]1CC[C@H](CN2CCN([C@H](c3ccccc3)c3ccc(Cl)cc3)CC2)O1 |  |  |  |
